Test results as given in ChEMBL document CHEMBL1955865, “Synthesis of novel spirooxindole derivatives by one pot multicomponent reaction and their antimicrobial activity” (2012).
In brackets after ≈: the same amount, converted by molar mass. Activity calls are given as the source filed them. The calls are words filed in the database; no cut-off is given here.

What was measured:
[1] = Antifungal activity against Malassezia pachydermatis at 1000 ug/disc after 48 hrs by disc diffusion assay; assay type: functional
Outline: (§1)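 Fungal disc diffusion with inoculum from SDA spores (filamentous) or SDB culture (yeast). Test cultures were swabbed on agar, and discs at 1000 µg/disc were left 30 min at room temperature, with a solvent negative control. Plates were incubated 48 h at 27 °C. Zone of inhibition was measured in mm, and the experiment was repeated twice.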

Candida albicans [2] = assay: Antifungal activity against Candida albicans MTCC 227 at 1000 ug/disc after 48 hrs by disc diffusion assay; assay type: functional; conditions: for zone of inhibition at 1000 µg/disc: MTCC 227, 48 h, read-out: IZ; outline: as §1
Botrytis cinerea [3] = assay: Antifungal activity against Botrytis cinerea at 1000 ug/disc after 48 hrs by disc diffusion assay; assay type: functional; conditions: for zone of inhibition at 1000 µg/disc: read-out: IZ; outline: as §1
Staphylococcus aureus [4] = assay: Antibacterial activity against Staphylococcus aureus MTCC 96 at 1000 ug/disc after 24 hrs by disc diffusion assay; assay type: functional; conditions: MTCC 96, 24 h, read-out: IZ
Outline: (§2)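 Disc diffusion on Mueller Hinton agar. Cultures (about 10^4 CFU/ml) were swabbed on and dried 10 min. Discs loaded at 1000 µg/disc were left 30 min at room temperature for diffusion, with a solvent negative control. Plates were incubated 24 h at 37 °C. Inhibition zones were measured in mm, and the experiment was done twice.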

Staphylococcus aureus [5] = assay: Antibacterial activity against methicillin-resistant Staphylococcus aureus at 1000 ug/disc after 24 hrs by disc diffusion assay; assay type: functional; conditions: for zone of inhibition at 1000 µg/disc: read-out: IZ
Outline: (§3)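 Disc diffusion on Mueller Hinton agar. Bacteria were grown 24 h at 37 °C in MHB and diluted to about 10^4 CFU/ml, swabbed onto plates and dried 10 min. Discs were loaded at 1000 μg/disc and held 30 min at room temperature for diffusion. Solvent served as negative control. After 24 h at 37 °C, inhibition zones were read in mm; run twice.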

Micrococcus luteus = assay: Antibacterial activity against Micrococcus luteus at 1000 ug/disc after 24 hrs by disc diffusion assay; assay type: functional; conditions: read-out: IZ; outline: as §2
Klebsiella aerogenes = assay: Antibacterial activity against Enterobacter aerogenes MTCC 111 at 1000 ug/disc after 24 hrs by disc diffusion assay; assay type: functional; conditions: for zone of inhibition at 1000 µg/disc: MTCC 111, 24 h, read-out: IZ; outline: as §2
Proteus vulgaris = assay: Antibacterial activity against Proteus vulgaris MTCC 1771 at 1000 ug/disc after 24 hrs by disc diffusion assay; assay type: functional; conditions: MTCC 1771, 24 h, read-out: IZ; outline: as §2
Klebsiella pneumoniae = assay: Antibacterial activity against Klebsiella pneumoniae MTCC 109 at 1000 ug/disc after 24 hrs by disc diffusion assay; assay type: functional; conditions: MTCC 109, 24 h, read-out: IZ; outline: as §2
Salmonella typhimurium = assay: Antibacterial activity against Salmonella Typhimurium MTCC 1251 at 1000 ug/disc after 24 hrs by disc diffusion assay; assay type: functional, Salmonella enterica subsp. enterica serovar Typhimurium; conditions: Salmonella enterica, MTCC 1251, 24 h; read-out: IZ; outline: as §2
[6] = system: Salmonella enterica subsp. enterica serovar Paratyphi B; assay: Antibacterial activity against Salmonella paratyphi B at 1000 ug/disc after 24 hrs by disc diffusion assay; assay type: functional; conditions: for zone of inhibition at 1000 µg/disc: read-out: IZ; outline: as §3
[7] = Antifungal activity against Malassezia pachydermatis after 48 to 72 hrs by twofold serial dilution method; assay type: functional
Outline: (§4)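 Broth two-fold serial dilution, 1000 to 15.62 µg/ml, with compound dissolved in 2% DMSO, in 96-well plates. Filamentous fungal spores came from 10-day SDA slants at 28 °C, and yeast from SDB grown 48 h at 28 °C. Incubation was 48-72 h at 28 °C. MIC was the lowest concentration with no visible fungal growth.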

Candida albicans [8] = assay: Antifungal activity against Candida albicans MTCC 227 after 48 to 72 hrs by twofold serial dilution method; assay type: functional; outline: as §4
Botrytis cinerea [9] = assay: Antifungal activity against Botrytis cinerea after 48 to 72 hrs by twofold serial dilution method; assay type: functional; outline: as §4

| SMILES | inhibition zone (IZ) [1] | zone of inhibition at 1000 µg/disc (Candida albicans [2]) | zone of inhibition at 1000 µg/disc (Botrytis cinerea [3]) | zone of inhibition at 1000 µg/disc (Staphylococcus aureus [4]) | zone of inhibition at 1000 µg/disc (Staphylococcus aureus [5]) | zone of inhibition at 1000 µg/disc (Micrococcus luteus) | zone of inhibition at 1000 µg/disc (Klebsiella aerogenes) | zone of inhibition at 1000 µg/disc (Proteus vulgaris) | zone of inhibition at 1000 µg/disc (Klebsiella pneumoniae) | zone of inhibition at 1000 µg/disc (Salmonella typhimurium) | zone of inhibition at 1000 µg/disc [6] | inhibition zone (IZ) (Botrytis cinerea [3]) | inhibition zone (IZ) [6] | MIC [7] | MIC (Candida albicans [8]) | MIC (Botrytis cinerea [9]) | inhibition zone (IZ) (Candida albicans [2]) | inhibition zone (IZ) (Staphylococcus aureus [5]) | inhibition zone (IZ) (Klebsiella aerogenes) |
| --- | --- | --- | --- | --- | --- | --- | --- | --- | --- | --- | --- | --- | --- | --- | --- | --- | --- | --- | --- |
| CN1CC2=C(C(=O)c3ccccc3C2=O)C12C(=O)Nc1ccc(Cl)cc12 (stereo not given) | 10 mm | 9 mm | 8 mm | 14 mm | 11 mm | 12 mm | 10 mm | 10 mm | 13 mm | 11 mm | 13 mm | – | – | – | – | – | – | – | – |
| O=C1C2=C(C(=O)c3ccccc31)C1(C(=O)N(Cc3ccccc3)c3ccccc31)N1CCCC21 (stereo not given) | 9 mm | 8 mm | – | 10 mm | 8 mm | 9 mm | 8 mm | 10 mm | 8 mm | 9 mm | – | inactive | inactive | – | – | – | – | – | – |
| CN1C(=O)C2(C3=C(C(=O)c4ccccc4C3=O)C3CCCN32)c2ccccc21 (stereo not given) | 10 mm | 10 mm | 8 mm | 10 mm | 8 mm | 9 mm | 9 mm | 8 mm | 9 mm | 11 mm | – | – | inactive | – | – | – | – | – | – |
| OC(Cn1cncn1)(Cn1cncn1)c1ccc(F)cc1F [FLUCONAZOLE] | – | – | – | – | – | – | – | – | – | – | – | – | – | 12.5 µg/mL (≈ 40.8 µM) | > 100 µg/mL | inactive | – | – | – |
| O=C1C2=C(C(=O)c3ccccc31)C1(C(=O)Nc3ccc(Cl)cc31)N1CCCC21 (stereo not given) | 9 mm | – | – | 12 mm | 9 mm | 10 mm | 9 mm | 9 mm | 11 mm | 10 mm | – | inactive | inactive | – | – | – | inactive | – | – |
| C=CCN1C(=O)C2(C3=C(CN2C)C(=O)c2ccccc2C3=O)c2ccccc21 (stereo not given) | 9 mm | 9 mm | 8 mm | 11 mm | 9 mm | 10 mm | 9 mm | 8 mm | 9 mm | 11 mm | – | – | inactive | – | – | – | – | – | – |
| CN1CC2=C(C(=O)c3ccccc3C2=O)C12C(=O)c1ccccc1C2=O | inactive | – | 9 mm | 9 mm | – | 8 mm | 8 mm | 8 mm | 9 mm | 10 mm | 9 mm | – | – | – | – | – | inactive | inactive | – |
| CN1CC2=C(C(=O)c3ccccc3C2=O)C12C(=O)c1cccc3cccc2c13 (stereo not given) | 8 mm | 8 mm | 9 mm | 9 mm | – | 8 mm | – | 8 mm | 9 mm | 10 mm | – | – | inactive | – | – | – | – | inactive | inactive |
